Columns and labels:
[1] = target: Vascular endothelial growth factor receptor 2 (Homo sapiens, UniProt P35968); experiment: Inhibition of VEGFR2 (unknown origin) incubated for 10 mins followed by kinase substrate addition and measured after 30 mins by caliper mobility shift assay
HT-29 = experiment: Antiproliferative activity against human HT-29 cells assessed as cell growth inhibition after 72 hrs by MTT assay; type: functional, cell-based; details: HT-29, 72 h
Summary of the method: (§1)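 Log-phase cells were seeded at 5 × 10³ per well and attached 24 h. HT-29 and GES-1 were grown in DMEM-based medium, A549/HepG2/HGC-27 in RPMI-1640, HUVEC in ECM with ECGS; all media had 10% FBS. Cells were exposed to graded compound concentrations for 72 h at 37 °C. MTT (5 mg/mL stock) was added for 4 h, formazan dissolved in DMSO, and A490 read. IC50 was obtained by nonlinear sigmoidal regression; mean ± S.E. of three experiments.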

A549 = experiment: Antiproliferative activity against human A549 cells assessed as cell growth inhibition after 72 hrs by MTT assay; type: functional, cell-based; details: A549, 72 h; summary of the method: as §1
HepG2 = experiment: Antiproliferative activity against human HepG2 cells assessed as cell growth inhibition after 72 hrs by MTT assay; type: functional, cell-based; details: HepG2, 72 h; summary of the method: as §1
HGC-27 [2] = experiment: Antiproliferative activity against human HGC-27 cells assessed as cell growth inhibition after 72 hrs by MTT assay; type: functional, cell-based; details: HGC-27, 72 h; summary of the method: as §1
HUVEC [3] = experiment: Cytotoxicity against human HUVEC cells assessed as inhibition of cell growth incubated for 72 hrs by MTT assay; type: cell-based; summary of the method: as §1
GES1 = experiment: Cytotoxicity against human GES-1 cells assessed as inhibition of cell growth incubated for 72 hrs by MTT assay; type: cell-based; details: GES1, 72 h; summary of the method: as §1
HGC-27 [4] = experiment: Induction of apoptosis in human HGC-27 cells assessed as total apoptotic cells level at 5 uM incubated for 24 hrs by propidium iode and annexin V-FITC staining based flow cytometry; type: functional
HGC-27 [5] = experiment: Induction of apoptosis in human HGC-27 cells assessed as viable cells level at 5 uM incubated for 24 hrs by propidium iode and annexin V-FITC staining based flow cytometry (reference value: 96.0%); type: functional
HGC-27 [6] = experiment: Induction of apoptosis in human HGC-27 cells assessed as early apoptotic cells level at 5 uM incubated for 24 hrs by propidium iode and annexin V-FITC staining based flow cytometry (reference value: 1.48%); type: functional
HGC-27 [7] = experiment: Induction of apoptosis in human HGC-27 cells assessed as late apoptotic cells level at 5 uM incubated for 24 hrs by propidium iode and annexin V-FITC staining based flow cytometry (reference value: 0.86%); type: functional
HGC-27 [8] = experiment: Induction of apoptosis in human HGC-27 cells assessed as necrotic cells level at 5 uM incubated for 24 hrs by propidium iode and annexin V-FITC staining based flow cytometry (reference value: 1.64%); type: functional
HUVEC [9] = experiment: Antiangiogenic activity against HUVEC cells assessed as reduction in VEGF-induced tube formation tube formation incubated for 12 hrs by matrigel-based assay; type: functional, cell-based; details: Homo sapiens
Summary of the method: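 HUVECs at 4 × 10⁵ cells/mL seeded on Matrigel that had been polymerized 1 h at 37 °C. Cells were stimulated with 20 ng/mL VEGF and treated with compound (1, 2.5, 5 and 10 μM) or 0.1% DMSO vehicle for 12 h at 37 °C. Tubes were imaged by inverted microscopy. Tube length, surface area and branch points were quantified as pixel area.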

Sequence of Vascular endothelial growth factor receptor 2 (P35968 whole entry): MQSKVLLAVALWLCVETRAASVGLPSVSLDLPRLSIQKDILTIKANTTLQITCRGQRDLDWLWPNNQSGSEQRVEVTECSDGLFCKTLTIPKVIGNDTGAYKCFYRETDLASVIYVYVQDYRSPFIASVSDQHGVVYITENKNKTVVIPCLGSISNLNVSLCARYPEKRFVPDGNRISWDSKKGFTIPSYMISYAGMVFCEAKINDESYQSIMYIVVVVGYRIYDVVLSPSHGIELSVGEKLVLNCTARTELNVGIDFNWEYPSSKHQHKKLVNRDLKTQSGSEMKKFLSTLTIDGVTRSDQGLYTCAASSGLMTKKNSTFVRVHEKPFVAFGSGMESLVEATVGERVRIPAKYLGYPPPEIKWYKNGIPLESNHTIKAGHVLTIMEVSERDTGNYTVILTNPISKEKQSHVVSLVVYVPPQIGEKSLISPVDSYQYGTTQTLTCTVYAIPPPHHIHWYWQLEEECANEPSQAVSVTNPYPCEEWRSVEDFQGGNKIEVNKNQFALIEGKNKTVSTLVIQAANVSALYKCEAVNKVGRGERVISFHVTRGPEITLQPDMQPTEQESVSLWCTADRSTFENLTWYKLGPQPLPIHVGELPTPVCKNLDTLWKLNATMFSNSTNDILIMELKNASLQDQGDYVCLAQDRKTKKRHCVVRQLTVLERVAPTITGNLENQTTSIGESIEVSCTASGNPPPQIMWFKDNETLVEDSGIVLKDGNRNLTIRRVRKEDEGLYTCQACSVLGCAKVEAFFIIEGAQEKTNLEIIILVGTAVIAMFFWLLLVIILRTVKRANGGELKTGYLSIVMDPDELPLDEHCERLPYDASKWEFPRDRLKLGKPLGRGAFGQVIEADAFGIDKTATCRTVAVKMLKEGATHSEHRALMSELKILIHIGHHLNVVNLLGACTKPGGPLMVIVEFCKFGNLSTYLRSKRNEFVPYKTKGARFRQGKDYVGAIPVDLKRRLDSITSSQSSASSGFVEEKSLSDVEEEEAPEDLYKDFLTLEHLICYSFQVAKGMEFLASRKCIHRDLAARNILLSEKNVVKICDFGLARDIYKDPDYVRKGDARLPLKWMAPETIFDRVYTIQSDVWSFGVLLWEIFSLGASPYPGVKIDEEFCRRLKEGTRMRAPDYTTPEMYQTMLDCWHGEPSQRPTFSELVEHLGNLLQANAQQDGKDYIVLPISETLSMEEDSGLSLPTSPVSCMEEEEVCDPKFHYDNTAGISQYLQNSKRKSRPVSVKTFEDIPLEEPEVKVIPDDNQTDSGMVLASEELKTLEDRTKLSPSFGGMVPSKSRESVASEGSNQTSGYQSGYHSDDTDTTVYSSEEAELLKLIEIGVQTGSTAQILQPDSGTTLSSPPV

SMILES | IC50 [1] [µM] | IC50 (HT-29) [µM] | IC50 (A549) [µM] | IC50 (HepG2) [µM] | IC50 (HGC-27 [2]) [µM] | IC50 (HUVEC [3]) [µM] | IC50 (GES1) [µM] | Activity (HGC-27 [4]) [%] | Activity (HGC-27 [5]) [%] | Activity (HGC-27 [6]) [%] | Activity (HGC-27 [7]) [%] | Activity (HGC-27 [8]) [%] | inhibition (HUVEC [9])
Nc1n[nH]c2cc(-c3cnn(CC(=O)Nc4cccc(C(F)(F)F)c4)c3)ccc12 | 0.0074 | 3.97 | 19.5 | 11.5 | 10.2 | 7.25 | 22.3 |  |  |  |  |  | 
O=C(Cn1cc(-c2ccc3c(NC(=O)C4CC4)n[nH]c3c2)cn1)Nc1cc(C(F)(F)F)ccc1F | 0.012 | 5.06 | 8.82 | 5.61 | 3.73 | 5.26 | 25 |  |  |  |  |  | 
Cn1cc2ccc(Nc3n[nH]c4cc(-c5cnn(CC(=O)Nc6ccc(Cl)c(C(F)(F)F)c6)c5)ccc34)cc2n1 | 0.249 | 6.11 | 4.72 | 4.32 | 5.03 | 6.4 | 10 |  |  |  |  |  | 
CNC(=O)c1cc(Oc2ccc(NC(=O)Nc3ccc(Cl)c(C(F)(F)F)c3)cc2)ccn1 [SORAFENIB] |  | 5.57 | 5.13 | 6.18 | 5.22 | 8.33 | 9.59 | 25.41 | 50.6 | 6.91 | 18.5 | 24 | Dose-Dependent Effect
CS(=O)(=O)Cc1cccc(Nc2n[nH]c3cc(-c4cnn(CC(=O)Nc5ccc(Cl)c(C(F)(F)F)c5)c4)ccc23)c1 | 0.143 | 3.69 | 7.17 | 6.54 | 1.26 | 7.22 | 17.7 |  |  |  |  |  | 
Cc1ccc(NC(=O)Cn2cc(-c3ccc4c(NC(=O)C5CC5)n[nH]c4c3)c(C)n2)cc1C(F)(F)F | 0.027 | 7.03 | 1.65 | 20.4 | 0.65 | 4.92 | 3.09 |  |  |  |  |  | 
Nc1n[nH]c2cc(-c3cnn(CC(=O)Nc4cc(C(F)(F)F)ccc4F)c3)ccc12 | 0.022 | 7.83 | 20.5 | 13.3 | 15.5 | 23.9 | 7.64 |  |  |  |  |  | 
Cc1ccc(NC(=O)Cn2cc(-c3ccc4c(NC(=O)c5cnn(C)c5)n[nH]c4c3)cn2)cc1C(F)(F)F | 0.00073 | 4.92 | 3.86 | 2.61 | 0.021 | 4.41 | 1.67 |  |  |  |  |  | 
Cc1ccc(NC(=O)Cn2cc(-c3ccc4c(NC(=O)c5cccnc5)n[nH]c4c3)cn2)cc1C(F)(F)F | 0.0023 | 7.78 | 5.34 | 9.08 | 1.17 | 1.75 | 8.46 |  |  |  |  |  | 
Cc1ccc(NC(=O)Cc2cccc(-c3ccc4c(NC(=O)C5CC5)n[nH]c4c3)c2)cc1C(F)(F)F |  | > 50 | 20.9 | 25.5 | 15.6 | > 50 | 48.5 |  |  |  |  |  | 
Cc1ccc(NC(=O)Cn2nc(C)c(-c3ccc4c(NC(=O)C5CC5)n[nH]c4c3)c2C)cc1C(F)(F)F | 0.307 | 14.7 | 1.81 | 27.4 | 2.79 | 6.62 | 11.9 |  |  |  |  |  | 
Cc1ccc(NC(=O)Cc2ccc(-c3ccc4c(NC(=O)C5CC5)n[nH]c4c3)s2)cc1C(F)(F)F | 0.012 | 8.09 | 0.96 | 38.1 | 3.09 | 5.62 | 13.9 |  |  |  |  |  | 
Cc1ccc(NC(=O)Cn2cc(-c3ccc4c(NCC5CC5)n[nH]c4c3)cn2)cc1C(F)(F)F | 0.06 | 11 | 9.88 | 22.3 | 1.22 | 17.9 | 12 |  |  |  |  |  | 
Cc1ccc(NC(=O)Cn2cc(-c3ccc4c(NC(=O)C5CC5)n[nH]c4c3)nn2)cc1C(F)(F)F |  | > 50 | > 50 | > 50 | > 50 | < 1 | > 100 |  |  |  |  |  | 
Cn1cc(Nc2n[nH]c3cc(-c4cnn(CC(=O)Nc5ccc(Cl)c(C(F)(F)F)c5)c4)ccc23)cn1 | 0.22 | 9.17 | 12.1 | 10.4 | 12.5 | 4.03 | 13.3 |  |  |  |  |  | 
CCNc1n[nH]c2cc(-c3cnn(CC(=O)Nc4ccc(C)c(C(F)(F)F)c4)c3)ccc12 | 0.038 | 8.32 | 8.48 | 15.1 | 1.19 | > 50 | 1.9 |  |  |  |  |  | 
O=C(Cn1cc(-c2ccc3c(Nc4cccnc4)n[nH]c3c2)cn1)Nc1ccc(Cl)c(C(F)(F)F)c1 | 0.892 | 5.21 | 7.96 | 5.63 | 3.65 | 8.04 | 12.8 |  |  |  |  |  | 
Cc1ccc(NC(=O)Cc2ccc(-c3ccc4c(NC(=O)C5CC5)n[nH]c4c3)cc2)cc1C(F)(F)F |  | 44.7 | 45.1 | > 50 | 33.7 | > 100 | > 100 |  |  |  |  |  | 

The next compounds have a lower IC50 (HT-29) than those just listed; values first:

IC50 [1] [µM] | IC50 (HT-29) [µM] | IC50 (A549) [µM] | IC50 (HepG2) [µM] | SMILES | IC50 (HGC-27 [2]) [µM] | IC50 (HUVEC [3]) [µM] | IC50 (GES1) [µM] | Activity (HGC-27 [4]) [%] | Activity (HGC-27 [5]) [%] | Activity (HGC-27 [6]) [%] | Activity (HGC-27 [7]) [%] | Activity (HGC-27 [8]) [%] | inhibition (HUVEC [9])
0.012 | 3.57 | 12.5 | 7.71 | Nc1n[nH]c2cc(-c3cnn(CC(=O)Nc4ccc(Cl)c(C(F)(F)F)c4)c3)ccc12 | 7.68 | 6.84 | 12 |  |  |  |  |  | 
0.407 | 3.27 | 1.37 | 3.83 | CNS(=O)(=O)c1cc(Nc2n[nH]c3cc(-c4cnn(CC(=O)Nc5ccc(Cl)c(C(F)(F)F)c5)c4)ccc23)ccc1C | 0.39 | 1.45 | 3.37 |  |  |  |  |  | 
0.011 | 1.79 | 5.28 | 15.3 | Cc1ccc(NC(=O)Cn2cc(-c3ccc4c(NC(=O)C5CCN(C)CC5)n[nH]c4c3)cn2)cc1C(F)(F)F | 0.16 | 53.9 | 5.31 |  |  |  |  |  | 
0.0027 | 1.54 | 7.09 | 4.18 | Cc1ccc(NC(=O)Cn2cc(-c3ccc4c(N)n[nH]c4c3)cn2)cc1C(F)(F)F | 4.98 | 5.24 | 6.96 |  |  |  |  |  | 
0.014 | 1.37 | 8.55 | 6.03 | O=C(Cn1cc(-c2ccc3c(NC(=O)C4CC4)n[nH]c3c2)cn1)Nc1ccc(Cl)c(C(F)(F)F)c1 | 1.05 | 1.07 | 29.8 |  |  |  |  |  | 
0.0014 | 1.01 | 2.16 | 2.51 | Cc1ccc(NC(=O)Cn2cc(-c3ccc4c(NC(=O)C5CC5)n[nH]c4c3)cn2)cc1C(F)(F)F | 0.63 | 0.95 | 4.24 |  |  |  |  |  | 
0.028 | 0.48 | 2.48 | 13.7 | Cc1ccc(NC(=O)Cn2cc(-c3ccc4c(NC(=O)C(C)C)n[nH]c4c3)cn2)cc1C(F)(F)F | 0.39 | 2.43 | > 100 |  |  |  |  |  | 
0.015 | 0.19 | 1.58 | 8.34 | Cc1ccc(NC(=O)Cn2cc(-c3ccc4c(NC(=O)C5CCCC5)n[nH]c4c3)cn2)cc1C(F)(F)F | 0.5 | 1.49 | 0.75 |  |  |  |  |  | 
